Test results published in ChEMBL document CHEMBL3091454, “Improved Cav2.2 Channel Inhibitors through a gem-Dimethylsulfone Bioisostere Replacement of a Labile Sulfonamide” (ACS Med Chem Lett, 2013).

How the values were obtained:
[1] = biological target: T1, Voltage-dependent N-type calcium channel subunit alpha-1B (Homo sapiens, UniProt Q00975); experiment: Inhibition of Cav2.2-mediated calcium influx in HEK cells by FLIPR assay; assay type: cell-based, HEK293
Outline: (§1)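 Cav2.2 calcium-influx FLIPR assay; compounds screened for percent inhibition at single concentration, active ones titrated for IC50; values averaged over n ≥ 3.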
Target sequence in this assay (Q00975 whole entry): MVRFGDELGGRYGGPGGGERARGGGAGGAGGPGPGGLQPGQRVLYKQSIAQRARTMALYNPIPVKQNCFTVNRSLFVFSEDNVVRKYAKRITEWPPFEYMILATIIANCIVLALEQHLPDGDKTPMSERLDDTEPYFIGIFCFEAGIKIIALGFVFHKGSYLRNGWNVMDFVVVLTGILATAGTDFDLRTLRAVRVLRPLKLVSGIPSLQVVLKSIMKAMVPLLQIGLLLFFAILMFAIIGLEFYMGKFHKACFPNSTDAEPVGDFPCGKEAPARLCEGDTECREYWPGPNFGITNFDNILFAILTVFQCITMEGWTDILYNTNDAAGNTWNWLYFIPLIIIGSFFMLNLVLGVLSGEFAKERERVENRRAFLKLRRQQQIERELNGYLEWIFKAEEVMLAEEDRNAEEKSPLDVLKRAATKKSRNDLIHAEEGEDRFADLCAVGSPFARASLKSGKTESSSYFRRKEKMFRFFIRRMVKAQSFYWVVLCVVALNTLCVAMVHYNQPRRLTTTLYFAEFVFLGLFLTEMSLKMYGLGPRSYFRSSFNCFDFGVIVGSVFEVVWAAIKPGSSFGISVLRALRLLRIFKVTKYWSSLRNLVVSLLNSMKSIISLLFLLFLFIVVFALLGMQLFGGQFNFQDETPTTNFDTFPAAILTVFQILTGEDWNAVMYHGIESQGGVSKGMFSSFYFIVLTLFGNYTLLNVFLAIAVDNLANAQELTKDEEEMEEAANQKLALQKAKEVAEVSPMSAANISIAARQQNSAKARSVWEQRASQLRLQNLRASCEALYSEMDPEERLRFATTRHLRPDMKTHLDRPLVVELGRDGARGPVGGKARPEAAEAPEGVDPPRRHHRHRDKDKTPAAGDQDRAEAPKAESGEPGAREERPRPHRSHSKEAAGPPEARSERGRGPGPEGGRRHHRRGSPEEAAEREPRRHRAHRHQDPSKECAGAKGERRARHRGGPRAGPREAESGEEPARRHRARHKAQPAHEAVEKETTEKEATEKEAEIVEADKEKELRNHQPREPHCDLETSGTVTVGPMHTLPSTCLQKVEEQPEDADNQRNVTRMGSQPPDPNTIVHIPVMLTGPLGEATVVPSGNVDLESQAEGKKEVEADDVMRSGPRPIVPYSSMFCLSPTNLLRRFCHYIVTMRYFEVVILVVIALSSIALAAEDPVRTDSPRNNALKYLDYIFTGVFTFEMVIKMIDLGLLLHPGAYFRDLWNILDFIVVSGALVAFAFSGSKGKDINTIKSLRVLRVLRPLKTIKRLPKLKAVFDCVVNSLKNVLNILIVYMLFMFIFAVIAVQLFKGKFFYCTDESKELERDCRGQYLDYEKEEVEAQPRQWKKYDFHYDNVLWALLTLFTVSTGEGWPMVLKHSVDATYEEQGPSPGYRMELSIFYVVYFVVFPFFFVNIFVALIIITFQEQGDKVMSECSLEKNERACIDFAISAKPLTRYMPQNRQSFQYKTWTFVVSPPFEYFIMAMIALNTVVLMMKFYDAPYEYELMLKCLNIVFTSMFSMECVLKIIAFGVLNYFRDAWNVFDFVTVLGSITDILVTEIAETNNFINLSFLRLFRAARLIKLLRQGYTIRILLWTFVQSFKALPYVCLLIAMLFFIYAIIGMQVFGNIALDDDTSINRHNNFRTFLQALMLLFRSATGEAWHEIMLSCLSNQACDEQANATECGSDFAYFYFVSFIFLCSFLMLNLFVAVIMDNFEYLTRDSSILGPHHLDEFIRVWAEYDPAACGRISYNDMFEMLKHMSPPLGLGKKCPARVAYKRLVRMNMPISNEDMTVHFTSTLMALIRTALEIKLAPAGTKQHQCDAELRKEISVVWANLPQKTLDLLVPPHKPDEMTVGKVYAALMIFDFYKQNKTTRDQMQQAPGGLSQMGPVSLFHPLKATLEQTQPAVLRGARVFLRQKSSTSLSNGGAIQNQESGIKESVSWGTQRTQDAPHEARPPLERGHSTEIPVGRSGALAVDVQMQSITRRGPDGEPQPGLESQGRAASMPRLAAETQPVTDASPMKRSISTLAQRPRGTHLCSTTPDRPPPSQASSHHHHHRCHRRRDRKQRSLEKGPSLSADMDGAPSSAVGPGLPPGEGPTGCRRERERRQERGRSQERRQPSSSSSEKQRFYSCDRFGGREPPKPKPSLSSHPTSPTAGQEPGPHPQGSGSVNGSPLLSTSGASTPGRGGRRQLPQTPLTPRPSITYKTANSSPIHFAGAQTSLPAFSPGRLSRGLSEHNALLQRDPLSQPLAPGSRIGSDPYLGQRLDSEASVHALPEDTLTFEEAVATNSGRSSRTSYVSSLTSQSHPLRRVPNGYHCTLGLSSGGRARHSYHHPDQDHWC

[2] = biological target: T1, Voltage-dependent N-type calcium channel subunit alpha-1B; experiment: Inhibition of Cav2.2-mediated calcium influx in HEK cells at 10 uM by FLIPR assay relative to control; assay type: cell-based; conditions: HEK293, 1 uM, in the assay text read “at 1 uM” for “at 10 uM”; outline: as §1
Target sequence in this assay (Q00975 whole entry, looked up): as the sequence (Q00975 whole entry) above

CYP3A4 = CYP3A4 (Homo sapiens, UniProt P08684); experiment: Inhibition of CYP3A4 (unknown origin) at 10 uM relative to control; assay type: ADME
hERG (KCNH2) = hERG (KCNH2) (Homo sapiens, UniProt Q12809); experiment: Displacement of [35S]MK-499 from human ERG at 10 uM relative to control; conditions: probe [35S]MK-499
Outline: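 hERG binding assessed by displacement of [35S]MK-499; percent inhibition at 10 μM test compound.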

[3] = biological target: T2, Nuclear receptor subfamily 1 group I member 2 (Homo sapiens, UniProt O75469); experiment: Activation of PXR (unknown origin)
T2 sequence (O75469 whole entry): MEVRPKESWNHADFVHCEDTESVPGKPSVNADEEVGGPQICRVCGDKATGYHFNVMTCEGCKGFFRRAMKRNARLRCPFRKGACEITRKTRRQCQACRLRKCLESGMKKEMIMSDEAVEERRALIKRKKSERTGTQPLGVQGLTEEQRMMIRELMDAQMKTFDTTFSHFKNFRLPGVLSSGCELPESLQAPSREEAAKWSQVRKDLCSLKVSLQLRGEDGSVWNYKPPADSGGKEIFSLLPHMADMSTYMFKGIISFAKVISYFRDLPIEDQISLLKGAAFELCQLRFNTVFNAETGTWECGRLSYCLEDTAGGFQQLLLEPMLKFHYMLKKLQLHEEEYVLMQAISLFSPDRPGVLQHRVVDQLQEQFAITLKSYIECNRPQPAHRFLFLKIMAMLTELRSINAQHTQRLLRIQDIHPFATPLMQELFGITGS

Liver microsome [4] = experiment: Drug metabolism in human liver microsomes assessed as 3-(trifluoromethyl)-benzenesulfonamide level after 1 hr in presence of NADPH; assay type: ADME
Liver microsome [5] = experiment: Drug metabolism in rat liver microsomes assessed as 3-(trifluoromethyl)-benzenesulfonamide level after 1 hr in presence of NADPH; assay type: ADME
[6] = Metabolic stability in human liver microsomes assessed as compound remaining at 10 uM after 1 hr in presence of NADPH; assay type: ADME; conditions: read-out: Stability
Outline: (§2)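 Liver microsomes (rat or human) incubated with compound and NADPH for 1 h; percent of parent remaining. Table footnote gives 10 μM compound, 1 mM NADPH, 1 mg/mL protein; text gives 1 μM substrate, 1 mg/mL protein.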

[7] = Metabolic stability in rat liver microsomes assessed as compound remaining at 10 uM after 1 hr in presence of NADPH; assay type: ADME; conditions: read-out: Stability; outline: as §2
[8] = Fraction unbound in 100% rat plasma; assay type: ADME, cell-free
Outline: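 Unbound fraction measured in 100% rat plasma.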

Rattus norvegicus [9] = experiment: Antinociceptive activity in rat inflammatory pain model assessed as reversal of CFA-induced mechanical allodynia at 30 mg/kg, po after 3 hrs; assay type: functional
Outline: (§3)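 Rats given intraplantar complete Freund's adjuvant in the hind paws to induce inflammatory pain; mechanical allodynia assessed 1 and 3 h after a single oral dose. Percent reversal per rat calculated as (postdose − predose)/(preinjury − predose), averaged over n = 6 rats.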

Rattus norvegicus [10] = experiment: Antinociceptive activity in rat inflammatory pain model assessed as reversal of CFA-induced mechanical allodynia at 30 mg/kg, po after 1 hr; assay type: functional; outline: as §3
Rattus norvegicus [11] = experiment: Antinociceptive activity in rat inflammatory pain model assessed as reversal of CFA-induced mechanical allodynia at 10 mg/kg, po after 3 hrs; assay type: functional; outline: as §3
Rattus norvegicus [12] = experiment: Antinociceptive activity in rat inflammatory pain model assessed as reversal of CFA-induced mechanical allodynia at 10 mg/kg, po after 1 hr; assay type: functional; outline: as §3
[13] = Clearance in rat at 3 mg/kg, po and 1 mg/kg, iv; assay type: ADME, organism-based; conditions: in vivo
Outline: (§4)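 Rats dosed 3 mg/kg orally and 1 mg/kg intravenously; PK parameters derived from whole-blood concentrations. Normalized oral AUC given in μM·h·kg/mg, clearance in mL/min/kg, plus half-life and oral bioavailability.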

[14] = Oral bioavailability in rat at 3 mg/kg; assay type: ADME, organism-based; conditions: in vivo; outline: as §4
MDR1 (ABCB1) = MDR1 (ABCB1) (Homo sapiens, UniProt P08183); experiment: Activity at human MDR1 expressed in MDCK2 cells assessed as apparent permeability by LC/MS/MS analysis; assay type: ADME, cell-based, MDCK-II; conditions: MDCK-MDR1
Cytochrome P450 3A4 = Cytochrome P450 3A4 (Homo sapiens, UniProt P08684); experiment: Inhibition of CYP3A4 (unknown origin); assay type: ADME
Rattus norvegicus [15] = experiment: Normalized AUC in rat whole blood at 3 mg/kg, po; assay type: ADME, organism-based; design: dose 3 mg/kg, route oral; conditions: in vivo; outline: as §4
Rattus norvegicus [16] = experiment: Normalized AUC in rat whole blood assessed as 3-(trifluoromethyl)-benzenesulfonamide level at 3 mg/kg, po; assay type: ADME, organism-based; design: dose 3 mg/kg, route oral; conditions: in vivo
Outline: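 Rats given a single 3 mg/kg oral dose of parent; whole-blood levels of parent and sulfonamide metabolite followed over time, n = 2 rats. Metabolite AUC normalized to dose (μM·h·kg/mg).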

Sequence of CYP3A4 (P08684 whole entry): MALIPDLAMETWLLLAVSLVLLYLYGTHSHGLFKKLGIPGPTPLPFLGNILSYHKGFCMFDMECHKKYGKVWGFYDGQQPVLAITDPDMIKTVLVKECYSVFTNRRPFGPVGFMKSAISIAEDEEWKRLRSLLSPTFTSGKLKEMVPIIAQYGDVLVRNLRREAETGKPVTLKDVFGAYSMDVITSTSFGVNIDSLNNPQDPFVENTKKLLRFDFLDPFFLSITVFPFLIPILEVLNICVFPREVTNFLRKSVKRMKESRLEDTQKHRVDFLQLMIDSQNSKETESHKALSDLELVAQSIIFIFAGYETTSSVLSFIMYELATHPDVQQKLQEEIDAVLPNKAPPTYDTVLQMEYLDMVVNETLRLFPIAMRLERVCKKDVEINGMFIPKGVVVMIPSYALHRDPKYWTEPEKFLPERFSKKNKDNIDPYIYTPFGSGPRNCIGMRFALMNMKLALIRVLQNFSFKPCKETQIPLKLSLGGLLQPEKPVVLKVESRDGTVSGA
Sequence of hERG (KCNH2) (Q12809 whole entry): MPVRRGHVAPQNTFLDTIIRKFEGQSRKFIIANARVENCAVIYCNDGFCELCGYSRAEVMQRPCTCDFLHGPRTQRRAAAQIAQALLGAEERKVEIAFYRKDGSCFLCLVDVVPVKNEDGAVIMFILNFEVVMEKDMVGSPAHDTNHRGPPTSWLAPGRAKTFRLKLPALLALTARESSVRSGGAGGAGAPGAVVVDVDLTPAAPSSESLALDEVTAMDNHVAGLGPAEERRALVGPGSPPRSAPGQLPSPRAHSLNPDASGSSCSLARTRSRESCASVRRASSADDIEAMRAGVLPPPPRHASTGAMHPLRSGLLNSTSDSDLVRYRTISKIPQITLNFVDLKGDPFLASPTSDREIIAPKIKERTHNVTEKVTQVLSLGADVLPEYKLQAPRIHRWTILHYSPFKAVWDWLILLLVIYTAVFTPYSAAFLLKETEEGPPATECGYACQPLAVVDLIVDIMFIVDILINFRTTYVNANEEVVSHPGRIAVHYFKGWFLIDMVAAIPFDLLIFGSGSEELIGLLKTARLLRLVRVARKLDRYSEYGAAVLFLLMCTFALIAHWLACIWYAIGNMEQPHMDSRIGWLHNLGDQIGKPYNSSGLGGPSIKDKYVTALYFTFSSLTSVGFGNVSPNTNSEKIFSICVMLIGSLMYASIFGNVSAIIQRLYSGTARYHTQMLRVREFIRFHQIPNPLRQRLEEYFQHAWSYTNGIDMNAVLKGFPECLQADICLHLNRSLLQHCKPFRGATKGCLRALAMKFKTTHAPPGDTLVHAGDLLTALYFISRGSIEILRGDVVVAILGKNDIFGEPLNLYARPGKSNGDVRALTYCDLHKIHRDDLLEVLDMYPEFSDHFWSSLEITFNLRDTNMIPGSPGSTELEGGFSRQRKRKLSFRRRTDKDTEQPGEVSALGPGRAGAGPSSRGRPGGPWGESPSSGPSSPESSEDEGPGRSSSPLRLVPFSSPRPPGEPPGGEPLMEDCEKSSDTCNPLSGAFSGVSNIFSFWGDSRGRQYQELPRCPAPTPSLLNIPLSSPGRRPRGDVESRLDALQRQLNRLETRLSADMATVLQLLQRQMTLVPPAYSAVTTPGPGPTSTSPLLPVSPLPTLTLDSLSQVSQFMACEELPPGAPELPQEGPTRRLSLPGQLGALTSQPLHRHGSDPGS
Sequence of Cytochrome P450 3A4 (P08684 whole entry): as the sequence (P08684 whole entry) above

| IC50 [1] [nM] | inhibition at 10 µM (CYP3A4) [%] | EC50 [3] [nM] | SMILES | inhibition at 10 µM (hERG (KCNH2)) [%] | further results |
| --- | --- | --- | --- | --- | --- |
| 380 | – | – | C[C@@H]1[C@H](N(C2CC2)S(=O)(=O)c2cccc(C(F)(F)F)c2)CN1C(=O)c1cc(F)ccc1S(C)(=O)=O (racemic) | – | – |
| – | – | – | CS(=O)(=O)c1ccc(C(=O)N2CCC(N(C(=O)c3cccc(C(F)(F)F)c3)C3CC3)CC2)c(OC(F)(F)F)c1 | – | inhibition [2]: 48% |
| 390 | 60 | > 10000 | NC(=O)c1ccc(C(=O)N2CCC(N(C3CC3)S(=O)(=O)c3cccc(C(F)(F)F)c3)CC2)c(OC(F)(F)F)c1 | 41 | – |
| 970 | – | – | CS(=O)(=O)c1ccc(F)cc1C(=O)N1CC(N(C2CC2)S(=O)(=O)c2cccc(C(F)(F)F)c2)C1 | – | – |
| 310 | – | – | CS(=O)(=O)c1ccc(C(=O)N2CCC3(CCN(S(=O)(=O)c4cccc(C(F)(F)F)c4)CC3)C2)c(C(F)(F)F)c1 | – | Drug metabolism (Liver microsome [4]): 5.13 µM; Drug metabolism (Liver microsome [5]): 0.18 µM; remaining at 1 h, 10 µM [6]: 4.2%; remaining at 1 h, 10 µM [7]: 3.8% |
| 290 | 78 | 10800 | CS(=O)(=O)c1ccc(C(=O)N2CCC(N(C3CC3)S(=O)(=O)c3cccc(C(F)(F)F)c3)CC2)c(Cl)c1 | 32 | – |
| 510 | – | 2500 | CC(C)(C1CCN(C(=O)c2cc(F)ccc2S(C)(=O)=O)CC1)S(=O)(=O)c1cccc(C(F)(F)F)c1 | – | fraction unbound [8]: 0.068; Efficacy (Rattus norvegicus [9]): 54%; Efficacy (Rattus norvegicus [10]): 57%; Efficacy (Rattus norvegicus [11]): 49%; Efficacy (Rattus norvegicus [12]): 36%; clearance [13]: 29 mL/min/kg; bioavailability [14]: 24%; Papp (MDR1 (ABCB1)): 35 ×10⁻⁶ cm/s; IC50 (Cytochrome P450 3A4): 10000 nM; AUC/dose (Rattus norvegicus [15]): 0.27 µM·kg·h/mg; remaining at 1 h, 10 µM [6]: 64%; remaining at 1 h, 10 µM [7]: 68% |
| 72 | – | – | CS(=O)(=O)c1cc(C(F)(F)F)ccc1C(=O)N1CCC2(CCN(S(=O)(=O)c3cccc(C(F)(F)F)c3)CC2)C1 | – | AUC/dose (Rattus norvegicus [16]): 218 µM·kg·h/mg; AUC/dose (Rattus norvegicus [15]): 0.022 µM·kg·h/mg; remaining at 1 h, 10 µM [6]: 8.5%; remaining at 1 h, 10 µM [7]: 12% |
| 48 | 16 | 1700 | CS(=O)(=O)c1ccc(C(=O)N2CCC(N(C3CC3)S(=O)(=O)c3cccc(C(F)(F)F)c3)CC2)c(OC(F)(F)F)c1 | 63 | – |
| 360 | – | – | CS(=O)(=O)c1ccc(C(=O)N2CCC(CS(=O)(=O)c3cccc(C(F)(F)F)c3)CC2)c(OC(F)(F)F)c1 | – | – |
| 88 | – | – | CC(C1CCN(C(=O)c2ccc(S(C)(=O)=O)cc2OC(F)(F)F)CC1)S(=O)(=O)c1cccc(C(F)(F)F)c1 (stereo in doubt; 30 en-1) | – | – |
| 350 | – | 6800 | CS(=O)(=O)c1ccc(C(=O)N2CCC(N(C3CC3)S(=O)(=O)c3cccc(C(F)(F)F)c3)CC2)c(F)c1 | 78 | – |
| 21 | 75 | 2800 | CS(=O)(=O)c1ccc(C(=O)N2CCC(N(C3CC3)S(=O)(=O)c3cccc(C(F)(F)F)c3)CC2)c(C(F)(F)F)c1 | 58 | – |
| 27 | 78 | 4300 | CS(=O)(=O)c1cc(C(F)(F)F)ccc1C(=O)N1CCC(N(C2CC2)S(=O)(=O)c2cccc(C(F)(F)F)c2)CC1 | 43 | – |
| 710 | – | – | CC1(N(C2CC2)S(=O)(=O)c2cccc(C(F)(F)F)c2)CCN(C(=O)c2cc(F)ccc2S(C)(=O)=O)CC1 | – | Drug metabolism (Liver microsome [4]): 0.04 µM; Drug metabolism (Liver microsome [5]): 0.06 µM |
